Laboratory results: ChEMBL document CHEMBL1137710, “Synthesis and in vitro antitumor activity of new quinoxaline derivatives” (2009)

Legend:
Format in all cases: functional
NCI-H23 = assay: Growth inhibition of human NCI-H23 cells after 48 hrs by sulforhodamine B assay; conditions: NCI-H23, 48 h
Procedure, shortened: (§1)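 NCI 60-human-tumor-cell-line panel, with compounds tested over a 5-log dose range. Values are taken from dose-response curves as log10 molar concentrations: GI50 is 50% net growth inhibition, TGI is total growth inhibition, and LC50 is 50% net cell death.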

HCT-116 = assay: Growth inhibition of human HCT116 cells after 48 hrs by sulforhodamine B assay; conditions: HCT-116, 48 h; procedure, shortened: as §1
[1] = Growth inhibition of human […] cells after 48 hrs by sulforhodamine B assay; procedure, shortened: as §1
M14 = assay: Growth inhibition of human M14 cells after 48 hrs by sulforhodamine B assay; conditions: M14, 48 h; procedure, shortened: as §1
TK-10 = assay: Growth inhibition of human TK10 cells after 48 hrs by sulforhodamine B assay; conditions: TK-10, 48 h
Procedure, shortened: (§2)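 Run in the NCI 60-human-tumour-cell-line panel, tested over a 5-log dose range. Dose–response curves gave three values per cell line, each as a log10 molar concentration: GI50 (50% inhibition of net cell growth), TGI (total inhibition of net growth) and LC50 (50% net cell death). The mean graph midpoint is the arithmetic mean over all lines, with insensitive lines entered at the highest concentration tested.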

OVCAR-5 = assay: Growth inhibition of human OVCAR5 cells after 48 hrs by sulforhodamine B assay; conditions: OVCAR-5, 48 h; procedure, shortened: as §1
SNB-19 = assay: Growth inhibition of human SNB19 cells after 48 hrs by sulforhodamine B assay; conditions: SNB-19, 48 h; procedure, shortened: as §2
MDA-MB-435 = assay: Growth inhibition of human MDA-MB-435 cells after 48 hrs by sulforhodamine B assay; conditions: MDA-MB-435, 48 h; procedure, shortened: as §1
PC-3 = assay: Growth inhibition of human PC3 cells after 48 hrs by sulforhodamine B assay; conditions: PC-3, 48 h; procedure, shortened: as §1
MDA-MB-231 = assay: Growth inhibition of human MDA-MB-231 cells after 48 hrs by sulforhodamine B assay; conditions: MDA-MB-231, 48 h; procedure, shortened: as §1
CAKI-1 = assay: Growth inhibition of human Caki1 cells after 48 hrs by sulforhodamine B assay; conditions: CAKI-1, 48 h; procedure, shortened: as §1
SF-295 = assay: Growth inhibition of human SF295 cells after 48 hrs by sulforhodamine B assay; conditions: SF-295, 48 h; procedure, shortened: as §1
786-0 = assay: Growth inhibition of human 786-0 cells after 48 hrs by sulforhodamine B assay; conditions: 786-0, 48 h; procedure, shortened: as §1
SF-268 = assay: Anticancer activity against human SF268 cells assessed as cell growth at 100 uM after 48 hrs by sulforhodamine B assay; conditions: SF-268, 48 h, read-out: Activity
COLO 205 = assay: Growth inhibition of human COLO205 cells after 48 hrs by sulforhodamine B assay; conditions: COLO 205, 48 h; procedure, shortened: as §1
[2] = Growth inhibition of human Hs 578T cells after 48 hrs by sulforhodamine B assay; procedure, shortened: as §1
SK-OV-3 = assay: Growth inhibition of human SKOV3 cells after 48 hrs by sulforhodamine B assay; conditions: SK-OV-3, 48 h; procedure, shortened: as §1
A549 = assay: Growth inhibition of human A549 cells after 48 hrs by sulforhodamine B assay; conditions: A549, 48 h; procedure, shortened: as §1
DU-145 = assay: Growth inhibition of human DU145 cells after 48 hrs by sulforhodamine B assay; conditions: DU-145, 48 h; procedure, shortened: as §1
MCF7 = assay: Anticancer activity against human MCF7 cells assessed as cell growth at 100 uM after 48 hrs by sulforhodamine B assay; conditions: MCF7, 48 h, read-out: Activity
SW-620 = assay: Growth inhibition of human SW620 cells after 48 hrs by sulforhodamine B assay; conditions: SW-620, 48 h; procedure, shortened: as §2
KM12 = assay: Growth inhibition of human KM12 cells after 48 hrs by sulforhodamine B assay; conditions: KM12, 48 h; procedure, shortened: as §1
RXF 393 = assay: Growth inhibition of human RXF393 cells after 48 hrs by sulforhodamine B assay; conditions: RXF 393, 48 h; procedure, shortened: as §1
OVCAR-8 = assay: Growth inhibition of human OVCAR8 cells after 48 hrs by sulforhodamine B assay; conditions: OVCAR-8, 48 h; procedure, shortened: as §1
U-251 = assay: Growth inhibition of human U251 cells after 48 hrs by sulforhodamine B assay; conditions: U-251, 48 h; procedure, shortened: as §2
NCI/ADR-RES = assay: Growth inhibition of human NCI/ADR-RES cells after 48 hrs by sulforhodamine B assay; procedure, shortened: as §1
LOX IMVI = assay: Growth inhibition of human LOXIMVI cells after 48 hrs by sulforhodamine B assay; procedure, shortened: as §1
NCI-H460 = assay: Growth inhibition of human NCI-H460 cells after 48 hrs by sulforhodamine B assay; conditions: NCI-H460, 48 h; procedure, shortened: as §1
SR = assay: Growth inhibition of human SR cells after 48 hrs by sulforhodamine B assay; procedure, shortened: as §2
[3] = read-out: pLC50 (the source's name) (converted)

Nc1cc(N)c2nc(-c3ccccc3)c(Oc3ccc(F)cc3)nc2c1
GI50 (NCI-H23): 20.9 µM | LC50 (50% net cell kill concentration) (NCI-H23): 77.6 µM | TGI (NCI-H23; read-out: pTGI (converted)): 39.8 µM | GI50 (HCT-116): 14.8 µM | LC50 (concentration causing 50% net cell death) (HCT-116): > 100 µM | TGI (HCT-116; read-out: pTGI (converted)): 81.3 µM | GI50 [1]: 12.3 µM | LC50 [1]: > 100 µM | TGI ([1]; read-out: pTGI (converted)): 46.8 µM | GI50 (M14): 17 µM | CC50 (M14; [3]): > 100 µM | TGI (M14; read-out: pTGI (converted)): 44.7 µM | GI50 (TK-10): 16.6 µM | CC50 (TK-10; [3]): 64.6 µM | TGI (TK-10; read-out: pTGI (converted)): 32.4 µM | GI50 (OVCAR-5): 20.4 µM | CC50 (OVCAR-5; [3]): > 100 µM | TGI (OVCAR-5; read-out: pTGI (converted)): 47.9 µM | GI50 (SNB-19): 17.4 µM | LC50 (SNB-19): 66.1 µM | TGI (SNB-19; read-out: pTGI (converted)): 33.9 µM | GI50 (MDA-MB-435): 15.8 µM | CC50 (MDA-MB-435; [3]): 67.6 µM | TGI (MDA-MB-435; read-out: pTGI (converted)): 32.4 µM | GI50 (PC-3): 8.32 µM | CC50 (PC-3; [3]): 83.2 µM | TGI (PC-3; read-out: pTGI (converted)): 27.5 µM | GI50 (MDA-MB-231): 3.89 µM | CC50 (MDA-MB-231; [3]): > 100 µM | TGI (MDA-MB-231; read-out: pTGI (converted)): 28.8 µM | GI50 (CAKI-1): 11.2 µM | CC50 (CAKI-1; [3]): 53.7 µM | TGI (CAKI-1; read-out: pTGI (converted)): 24.5 µM | GI50 (SF-295): 20.4 µM | LC50 (50% net cell kill) (SF-295): 72.4 µM | TGI (SF-295; read-out: pTGI (converted)): 38.9 µM | GI50 (786-0): 15.5 µM | CC50 (786-0; [3]): 75.9 µM | TGI (786-0; read-out: pTGI (converted)): 34.7 µM | growth at 100 µM (SF-268): 6% | GI50 (COLO 205): 20 µM | LC50 (50% net cell kill) (COLO 205): 66.1 µM | TGI (COLO 205; read-out: pTGI (converted)): 36.3 µM | GI50 [2]: 20 µM | CC50 [2, 3]: > 100 µM | TGI ([2]; read-out: pTGI (converted)): 53.7 µM | GI50 (SK-OV-3): 20.9 µM | CC50 (SK-OV-3; [3]): 83.2 µM | TGI (SK-OV-3; read-out: pTGI (converted)): 41.7 µM | GI50 (A549): 24 µM | LC50 (A549): 89.1 µM | TGI (A549; read-out: pTGI (converted)): 46.8 µM | GI50 (DU-145): 0.46 µM | CC50 (DU-145; [3]): > 100 µM | TGI (DU-145; read-out: pTGI (converted)): 87.1 µM | growth at 100 µM (MCF7): 2% | GI50 (SW-620): 19.5 µM | CC50 (SW-620; [3]): > 100 µM | TGI (SW-620; read-out: pTGI (converted)): 50.1 µM | GI50 (KM12): 14.5 µM | LC50 (50% net cell kill) (KM12): > 100 µM | TGI (KM12; read-out: pTGI (converted)): 40.7 µM | GI50 (RXF 393): 19.1 µM | CC50 (RXF 393; [3]): > 100 µM | TGI (RXF 393; read-out: pTGI (converted)): > 100 µM | GI50 (OVCAR-8): 22.4 µM | CC50 (OVCAR-8; [3]): 100 µM | TGI (OVCAR-8; read-out: pTGI (converted)): 47.9 µM | GI50 (U-251): 23.4 µM | LC50 (50% net cell kill) (U-251): > 100 µM | TGI (U-251; read-out: pTGI (converted)): 79.4 µM | GI50 (NCI/ADR-RES): 18.2 µM | CC50 (NCI/ADR-RES; [3]): 70.8 µM | TGI (NCI/ADR-RES; read-out: pTGI (converted)): 36.3 µM | GI50 (LOX IMVI): 43.7 µM | LC50 (LOX IMVI): > 100 µM | TGI (LOX IMVI; read-out: pTGI (converted)): > 100 µM | GI50 (NCI-H460): 39.8 µM | LC50 (50% net cell kill) (NCI-H460): > 100 µM | TGI (NCI-H460; read-out: pTGI (converted)): > 100 µM | GI50 (SR): 8.13 µM | LC50 (concentration giving 50% net cell death) (SR): > 100 µM | TGI (SR; read-out: pTGI (converted)): > 100 µM
